Data published in ChEMBL document CHEMBL3870302, “Computer-aided identification, synthesis and evaluation of substituted thienopyrimidines as novel inhibitors of HCV replication” (Eur J Med Chem, 2016).

Columns and labels:
[1] = Inhibition of protease domain lacking Hepatitis C virus genotype 1b (con1) C-terminal His-tagged NS3 helicase ATP hydrolysis activity using ATP as substrate preincubated followed by substrate addition measured after 15 mins in absence of poly U RNA by malachite green-based assay; design: species or system Hepatitis C virus (isolate Con1)
[2] = Selectivity index, ratio of CC50 for human HuH5.2 cells to EC50 for hepatitis C virus genotype 1b infected in human HuH5.2 cells; type: toxicity, cell-based; settings: HuH5.2 cells, read-out: Ratio CC50/EC50
How it was run: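 Ratio of CC50 (MTS metabolic read-out, 72 h) to EC50 (replicon luciferase read-out, 72 h), both measured in parallel on Huh 5-2 genotype 1b replicon cells.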

[3] = Inhibition of protease domain lacking Hepatitis C virus genotype 1b (con1) C-terminal His-tagged NS3 helicase ATP hydrolysis activity using ATP as substrate preincubated followed by substrate addition measured after 15 mins in presence of poly U RNA by malachite green-based assay; design: species or system Hepatitis C virus (isolate Con1)
[4] = Cytotoxicity against human HuH5.2 cells assessed as reduction in metabolic activity after 72 hrs by MTS assay; type: toxicity, cell-based, Huh-5-2; settings: HuH5.2 cells
How it was run: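 Run in parallel with the replicon assay: Huh 5-2 replicon cells, 6 500 cells/well, compound series for 72 h at 37 °C, 5% CO2. Medium then replaced with 5% MTS in phenol red-free medium for 1.5 h. Absorbance at 498 nm expressed as % untreated cells; CC50 from dose-response curve as 50% reduction in metabolic activity, mean of ≥2 experiments.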

[5] = Inhibition of Hepatitis C virus genotype 1b (con1) full length C-terminal His-tagged NS3 helicase expressed in Escherichia coli Rosette(DE3) assessed as inhibition of 5'-Cy5/3'-IAbRQ-labeled DNA unwinding activity by molecular beacon assay; design: species or system Hepatitis C virus (isolate Con1)
How it was run: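 Molecular beacon unwinding assay: 25 mM MOPS pH 6.5, 1.25 mM MgCl2, 5% DMSO, 5 µg/ml BSA, 0.01% Tween20, 0.05 mM DTT, 5 nM fluorescent DNA substrate, 12.5 nM NS3h, 1 mM ATP.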

[6] = Inhibition of Cy5-labeled dT15 DNA binding to Hepatitis C virus genotype 1b (con1) NS3 helicase DNA by fluorescence polarization assay; design: species or system Hepatitis C virus (isolate Con1)
How it was run: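 Displacement of NS3h from a DNA oligonucleotide, 15 nM NS3h in 25 mM MOPS pH 7.5, 1.25 mM MgCl2, 0.0025 mg/ml BSA, 0.005% Tween20, 0.025 mM DTT.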

[7] = test system: Hepatitis C virus; assay: Antiviral activity against Hepatitis C virus genotype 1b infected in human HuH5.2 cells after 72 hrs by luciferase reporter gene assay; type: functional, cell-based, Hepacivirus hominis; settings: Hepatitis C virus, genotype 1b, Huh-5-2, 72 h
How it was run: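 Huh 5-2 cells with genotype 1b I389luc-ubi-neo/NS3-3'/5.1 subgenomic replicon, seeded 6 500 cells/well in DMEM/10% FCS without Geneticin, overnight 37 °C. Compound (DMSO stock diluted in medium) in 1:5 four-step or 1:2 eight-step series, 72 h. Cells PBS-washed, lysed 5 min, luciferase luminescence read, converted to % untreated control; EC50 from dose-response curve, mean of ≥2 independent experiments.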

Row | Compound | IC50 [1] [µM] | IC50 [3] [µM] | IC50 [5] [µM] | IC50 [6] [µM] | EC50 [7] [µM] | EC90 [7] [µM] | selectivity ratio [2] | CC50 at 72 h [4] [µM]
1 | O=C(NNc1ncnc2sc3c(c12)CCC3)c1ccccc1O | > 1000 | 333 | 250 | > 1000 | 0.221 | 0.352 | 538 | 119
2 | O=C(O)C1=CC(=C(c2ccc(O)c(C(=O)O)c2)c2ccc(O)c(C(=O)O)c2)C=CC1=O [AURINTRICARBOXYLIC ACID] | 3.3 | 5.1 | 0.3 | 2 |  |  |  | 
3 | Cc1ccc2nc(-c3ccc4nc(-c5ccc(N)cc5)sc4c3)sc2c1S(=O)(=O)O | > 200 | 40 | 10 | 46 |  |  |  | 
4 | O=S(=O)(NNc1ncnc2sc3c(c12)CCCC3)c1ccccn1 |  | > 1000 | > 1000 | 675 | 42.9 | 83.2 | 3.4 | 145
5 | Oc1ccc(O)c(/C=N/Nc2ncnc3sc4c(c23)CCCC4)c1 |  |  | > 1000 |  | 1.17 | 2.92 | 31.5 | 36.8

The next lines start with results.

Row | IC50 [1] [µM] | IC50 [3] [µM] | IC50 [5] [µM] | IC50 [6] [µM] | EC50 [7] [µM] | EC90 [7] [µM] | Compound | selectivity ratio [2] | CC50 at 72 h [4] [µM]
6 | 760 | 780 | > 1000 | > 1000 | 2.6 | 20.1 | C/C(=N\Nc1ncnc2sc3c(c12)CCCC3)c1ccccc1O | 59.2 | 154
7 |  | > 1000 | > 1000 | 949 | 0.0723 | 0.192 | O=C(NNc1ncnc2sc3ccccc3c12)c1cnccn1 | 18.5 | 1.34
8 |  | > 1000 | > 1000 | 827 | 0.0861 | 0.421 | C/C(=N\Nc1ncnc2sc3ccccc3c12)c1ccccc1O | 134 | 11.5
9 |  |  | > 1000 |  | 0.475 | 0.897 | C/C(=N\Nc1ncnc2sc3ccccc3c12)c1cc(O)ccc1O | 44.2 | 21
